Results reported in ChEMBL document CHEMBL1147580, “Antihyperglycemic activity of 2-methyl-3,4,5-triaryl-1H-pyrroles in SLM and STZ models” (2004).
The source made the active and inactive calls. The rule behind the calls is not given here.

Experiments:
[1] = system: Rattus norvegicus; assay: In vivo anti-hyperglycaemic activity of compound in rat sucrose(100 mg/kg, oral gavage) loaded model (SLM) at 100 mg/kg dose; NA = not active; format: functional, organism-based; design: dose 100 mg/kg
Procedure, shortened: (§1)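 Overnight-fasted male Sprague–Dawley rats, five per group, were bled at baseline and then given the compound at 100 mg/kg by oral gavage. Sucrose (10 gm/kg) was loaded 30 min later. Blood glucose was taken at 30, 60, 90 and 120 min after the load, and % fall was calculated by the AUC method. Values are means of three experiments.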

[2] = system: Rattus norvegicus; assay: In vivo anti-hyperglycaemic activity of compound in rat sucrose(100 mg/kg, oral gavage) loaded model (SLM) at 100 mg/kg dose; format: functional; procedure, shortened: as §1
[3] = system: Rattus norvegicus; assay: In vivo anti-hyperglycaemic activity of compound in rat streptozotocin(60 mg/kg, ip) model (STZ) at 100 mg/kg dose

Row | SMILES | Blood sugar lowering [1] | Blood sugar lowering [2] [%] | Blood sugar lowering [3] [%]
1 | Cc1[nH]c(-c2ccc(Cl)cc2)c(-c2ccc(Cl)cc2)c1-c1ccccc1F | inactive |  | 
2 | Cc1[nH]c(-c2cccc(Cl)c2)c(-c2cccc(Cl)c2)c1-c1ccc(F)cc1 | inactive |  | 
3 | Cc1[nH]c(-c2ccccc2)c(-c2ccccc2)c1-c1ccccc1F | inactive |  | 
4 | Cc1[nH]c(-c2ccccc2)c(-c2ccccc2)c1-c1cccc(C(F)(F)F)c1 |  | 40.8 | 25.1
5 | COc1ccc(-c2[nH]c(C)c(-c3ccc(F)cc3)c2-c2ccc(OC)cc2)cc1 |  | 14.7 | 
6 | COc1ccc(-c2c(C)[nH]c(-c3ccccc3)c2-c2ccccc2)cc1OC |  | 27.8 | 28.6
7 | COc1ccc(-c2c(C)[nH]c(-c3ccccc3)c2-c2ccccc2)c(OC)c1 |  | 20.3 | 
8 | c1ccc(-c2nc(-c3ccccc3)c(-c3ccccc3)nc2-c2ccccc2)cc1 |  | 21.9 | 
9 | Cc1[nH]c(-c2ccccc2)c(-c2ccccc2)c1-c1ccc(F)cc1 |  | 49.7 | 34.7
10 | Cc1[nH]c(-c2ccc(Cl)cc2)c(-c2ccc(Cl)cc2)c1-c1ccc(F)cc1 | inactive |  | 
